Activity calls are given as the source filed them. The calls are words filed in the database; no cut-off is given here.
Key:
[1] = molecular target: T1, Androgen receptor (Homo sapiens) (UniProt P10275); experiment: Agonist activity at wild type AR expressed in […] SC cells assessed as effect on cell proliferation by WST-8 assay; format: cell-based
T1 sequence (whole entry): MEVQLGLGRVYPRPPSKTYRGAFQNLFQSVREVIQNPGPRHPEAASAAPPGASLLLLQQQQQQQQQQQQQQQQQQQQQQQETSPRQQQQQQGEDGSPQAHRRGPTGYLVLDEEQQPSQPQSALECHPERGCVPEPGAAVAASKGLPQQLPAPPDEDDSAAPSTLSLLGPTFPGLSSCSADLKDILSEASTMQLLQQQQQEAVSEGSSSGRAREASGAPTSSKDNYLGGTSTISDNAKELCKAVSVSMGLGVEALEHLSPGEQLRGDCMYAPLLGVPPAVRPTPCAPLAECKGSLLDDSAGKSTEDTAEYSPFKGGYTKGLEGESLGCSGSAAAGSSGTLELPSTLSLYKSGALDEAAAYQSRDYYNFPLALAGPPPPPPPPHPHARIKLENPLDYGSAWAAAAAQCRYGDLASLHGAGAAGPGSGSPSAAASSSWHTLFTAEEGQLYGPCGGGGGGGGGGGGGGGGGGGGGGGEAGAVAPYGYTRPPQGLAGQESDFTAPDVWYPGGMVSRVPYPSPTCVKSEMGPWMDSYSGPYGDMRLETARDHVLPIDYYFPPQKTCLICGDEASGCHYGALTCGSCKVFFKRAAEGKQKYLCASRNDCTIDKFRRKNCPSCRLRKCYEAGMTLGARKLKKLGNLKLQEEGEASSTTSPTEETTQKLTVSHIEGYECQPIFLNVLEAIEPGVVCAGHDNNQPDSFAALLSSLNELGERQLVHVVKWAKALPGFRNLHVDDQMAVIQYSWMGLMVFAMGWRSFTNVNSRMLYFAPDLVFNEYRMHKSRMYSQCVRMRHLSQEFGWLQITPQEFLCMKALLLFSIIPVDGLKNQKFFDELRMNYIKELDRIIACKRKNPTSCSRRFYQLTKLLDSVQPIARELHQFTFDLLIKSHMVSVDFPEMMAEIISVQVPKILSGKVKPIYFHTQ

[2] = system: PC-3; experiment: Cytotoxicity against androgen-independent human PC3 cells assessed as inhibition of cell proliferation after 3 days by WST-8 assay; format: functional, cell-based
[3] = molecular target: T2, Androgen receptor (Homo sapiens, UniProt P10275); experiment: Displacement of [3H]-DHT from human GST fused AR-LBD (627 to 919 amino acids) transfected in Escherichia coli HB 101 after 15 hrs by liquid scintillation counting assay
T2 sequence (P10275 whole entry): T1 sequence (whole entry)
How it was run: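 Crude sonicated lysate in TEGDM was diluted to 0.3-0.5 mg/mL protein. Incubation was in the dark at 4°C for 15 h with 4 nM [3H]-DHT and 1 µM triamcinolone acetonide (final). Free ligand was removed with dextran/γ-globulin-coated charcoal, and the supernatant counted by liquid scintillation; ≥duplicate.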

Row | SMILES | Activity [1] | inhibition [2] | IC50 [3] [µM]
1 | COc1ccccc1Cc1n[nH]c(=O)c2ccccc12 | inactive |  | 
2 | CCNc1ccc(Cc2n[nH]c(=O)c3ccccc23)cc1 | inactive |  | 
3 | O=c1[nH]nc(Cc2c(F)cccc2F)c2ccccc12 | inactive |  | 
4 | CS(=O)(=O)Nc1ccccc1Cc1n[nH]c(=O)c2ccccc12 | inactive |  | 
5 | O=c1[nH]nc(Cc2c(Cl)ccc(Cl)c2Cl)c2ccccc12 | inactive | inactive | 56.7
6 | Nc1ccccc1Cc1n[nH]c(=O)c2ccccc12 | inactive | inactive | 45.2
7 | CS(=O)(=O)Nc1ccc(Cc2n[nH]c(=O)c3ccccc23)cc1 | inactive |  | 
8 | Cc1ccccc1Cc1n[nH]c(=O)c2ccccc12 | inactive |  | 
9 | CCN(CC)c1ccccc1Cc1n[nH]c(=O)c2ccccc12 | inactive |  | 
10 | Cc1cccc(C)c1Cc1n[nH]c(=O)c2ccccc12 | inactive | inactive | 84.3
11 | CC(=O)Nc1ccc(Cc2n[nH]c(=O)c3ccccc23)cc1 | inactive |  | 
12 | Oc1nnc(Cc2ccccc2Cl)c2ccccc12 | inactive | inactive | 85.4
13 | CNc1ccc(Cc2n[nH]c(=O)c3ccccc23)cc1 | inactive |  | 
14 | O=C(Nc1ccc(Cc2n[nH]c(=O)c3ccccc23)cc1)C(F)(F)F | inactive |  | 
15 | O=[N+]([O-])c1ccc(Cc2nnc(O)c3ccccc23)cc1 | inactive |  | 
16 | O=c1[nH]nc(Cc2ccccc2[N+](=O)[O-])c2ccccc12 | inactive | inactive | > 100
17 | CN(C)c1ccc(Cc2n[nH]c(=O)c3ccccc23)cc1 | inactive |  | 
18 | O=C(Nc1ccccc1Cc1n[nH]c(=O)c2ccccc12)C(F)(F)F | inactive |  | 
19 | O=c1[nH]nc(Cc2c(Cl)cccc2Cl)c2ccccc12 | inactive | inactive | 10.9
20 | CNc1ccccc1Cc1n[nH]c(=O)c2ccccc12 | inactive |  | 
21 | O=C(O)c1ccccc1Cc1n[nH]c(=O)c2ccccc12 | inactive |  | 
22 | O=c1[nH]nc(Cc2ccccc2)c2ccccc12 | inactive |  | 
23 | O=c1[nH]nc(Cc2ccccc2F)c2ccccc12 | inactive |  | 
24 | CCN(CC)c1ccc(Cc2n[nH]c(=O)c3ccccc23)cc1 | inactive |  | 
25 | CCNc1ccccc1Cc1n[nH]c(=O)c2ccccc12 | inactive |  | 
26 | Nc1ccc(Cc2n[nH]c(=O)c3ccccc23)cc1 | inactive |  | 
27 | O=c1[nH]nc(Cc2ccccc2C(F)(F)F)c2ccccc12 | inactive |  | 
28 | CC(C)(O)C(=O)Nc1ccc([N+](=O)[O-])c(C(F)(F)F)c1 | inactive |  | 
29 | CN(C)c1ccccc1Cc1n[nH]c(=O)c2ccccc12 | inactive |  | 
30 | CC(=O)Nc1ccccc1Cc1n[nH]c(=O)c2ccccc12 | inactive |  | 

— ChEMBL document CHEMBL3621051, “Design and synthesis of 4-benzyl-1-(2H)-phthalazinone derivatives as novel androgen receptor antagonists” (Eur J Med Chem, 2015)
